Screens from PubChem BioAssay.
FN deposition inh = fibronectin deposition inhibition. AH1F fibroblasts, Alexa488-fibronectin deposition fluorescence, overnight. inhibition, % at 12.6 µM. 0.086% of 350,000 active;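 active = mean inhibition across replicates of 30% or more, regardless of how many single replicates reach that level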;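 note: positive control wells lacked labelled fibronectin entirely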
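Assay system: AH1F fibroblasts / Quantity: 10000 cells per well / Medium: DMEM plus 2% serum, read in PBS / Reagent: labelled fibronectin 24 nM / Dosing: single dose, pinned / Times: 1 h cell attachment, overnight exposure to compound and label / Signal: fluorescence, ex 485 nm, em 525 nm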
FGF22 binding = shifts melting point of recombinant human FGF22; Q9HCT0; recombinant FGF22 thermal shift, SYPRO orange fluorescence; percent of sucrose octasulfate shift, DMSO zero; activity (Tm shift, normalised), % at 9.99 µM; 1.5% of 340,000 active;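 active = mean Tm shift, scaled 0 neutral to 100 positive control, at about 1.3% or above, every replicate too, limit read from the data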
Target sequence (Q9HCT0 whole entry, looked up): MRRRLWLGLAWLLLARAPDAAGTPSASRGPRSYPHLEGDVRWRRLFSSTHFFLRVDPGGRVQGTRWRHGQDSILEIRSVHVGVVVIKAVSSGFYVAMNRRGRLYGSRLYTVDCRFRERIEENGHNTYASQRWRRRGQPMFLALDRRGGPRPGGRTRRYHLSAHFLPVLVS
PGC1a acetyl inh = lowers PGC1a acetylation signal in U2OS cells. AlphaScreen anti-acetyl-lysine; with virally co-expressed GCN5 acetyltransferase. 0.17% of 350,000 active. inhibition, % at 15.6 µM;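 active = every replicate shows inhibition of at least 40%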;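 note: 0% = neutral control wells and 100% = positive control wells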
HIV Env fusion = inhibitors of HIV Env-mediated cell fusion; HeLa-JRFL Env/CEM21 cell fusion, luciferase; inhibition, % at 12.3 µM; 1.1% of 360,000 active;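 active = mean replicate inhibition score of at least 50 and every replicate individually at or above 50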;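 note: 0% = plate neutral controls and 100% = maraviroc near 300 nM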
EWS-Fli inh = inhibitors of EWS/Fli oncoprotein transcriptional activity; inhibition, % at 12.6 µM; 0.67% of 350,000 active; AID 651661; A673 NR0B1-luciferase reporter, viability-normalised;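 active = mean inhibition of at least 50% after viability correction, with every replicate also passing that limit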;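 note: firefly luciferase signal divided by Alamar Blue viability fluorescence both relative to DMSO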
PAX8 inh HTS = PAX8 transcriptional activity inhibition; RMG-I TPO-luciferase reporter, SteadyGlo, 24 h; inhibition, % at 12.6 µM; 1.2% of 360,000 active; AID 652154;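 active = mean replicate inhibition at least 60% with every replicate also reaching 60%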;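 note: luciferase light reporting Pax8 driven TPO promoter activity; plate controls were median of neutral control wells for no effect and mitoxantrone controls for full effect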
Active calls of the source: *; . = not tested or not shown; ! = a repeat was not active; [ ] = remark or other dose. Compounds with a hit are over-represented: about 3.1% of the library has one in this group of screens.

SMILES	FN deposition inh	FGF22 binding	PGC1a acetyl inh	HIV Env fusion	EWS-Fli inh	PAX8 inh HTS
COc1ccc([Si](C)(C)[C@@H]2[C@@H](CCO)O[C@]3(C(=O)N(Cc4ccccc4)c4ccc(N5C(=O)c6cccc7cccc5c67)cc43)[C@H]2C)cc1	.	0	-17	64*[16.7 µM]	0	88*
O=C(COc1cccc(F)c1)Nc1nc(-c2ccccn2)cs1	14	44*	.	.	0	-23
O=C(Nc1ccon1)c1cc(-c2ccccc2)nc2ccccc12	.	.	3	.	.	.
CCOC(=O)c1c(N2C(=O)Nc3ccccc3N2O)n[nH]c1-c1cccc(OC)c1	5	43*	.	-14	-7	-11
CCN1/C(=C2/SC(=S)NC2=O)Sc2ccccc21	2	43*	.	-263	2	-18
O=C(CN1CCOCC1)NCC[C@@H]1CC[C@@H](NS(=O)(=O)c2ccc(Cl)cc2)[C@@H](CO)O1	3	-1	-5	9[16.7 µM]	1	-18
CN1CCN(C2CCN(Cc3ccc(O)c4ncccc34)CC2)CC1	16	44*	.	.	-1	7
O=C(C[C@H]1CC[C@H](NS(=O)(=O)c2ccc(F)cc2)[C@@H](CO)O1)NCc1ccc(Cl)c(Cl)c1	.	0	7	4[16.7 µM]	-3	18
CSc1nc2c([nH]1)c(=S)n(C)c(=O)n2C	-3	43*	9	-52	29	-20
O=P(OC1CCCCC1)(OC1CCCCC1)C(O)c1c(Cl)cccc1Cl (stereo unspecified)	-15	.	-6	59*	.	.
Cc1cc(/C=N/NC(=O)c2cccc(F)c2)c(C)n1-c1ccccc1	22	0	.	-86	-73	-91
Fc1ccc(F)c(C2=NNC(=NCC3CCCO3)SC2)c1 (stereo unspecified)	1	43*	.	-10	-22	-25
O=C(N[C@H]1CC[C@@H](CCNC(=O)C2CCC2)O[C@H]1CO)c1ccccn1	.	0	-2	-5[16.7 µM]	-3	10
Cc1ccc(NC(=O)/C=C/c2ccc(S(=O)(=O)N3CCOCC3)cc2)cc1S(=O)(=O)N(C)C	11	0	2	-4	26	66*
CC(C)NC(=O)N(C)C[C@@H]1OCCCC[C@@H](C)Oc2ccc(NC(=O)C3CCCCC3)cc2C(=O)N([C@@H](C)CO)C[C@@H]1C	1	0	4	1[16.7 µM]	.	-4
O=C(CCl)N1c2ccccc2CCc2ccccc21	8	0	-3	-61	84*	17
N#Cc1ccc2nc(-c3ccc(CN4CCC(c5nc6ccccc6[nH]5)CC4)cc3)c(-c3ccccc3)nc2c1	23	0	.	28	18	78*
CCNC(=O)C[C@@H]1CC[C@H]2[C@@H](COc3ccc(NC(=O)c4cccc(OC)c4)cc3C(=O)N2C)O1	-8	0	1	11[16.7 µM]	1	-5
C[C@@H]1CCCCO[C@H](CN(C)C(=O)NC2CCCCC2)[C@@H](C)CN([C@@H](C)CO)C(=O)c2cc(NC(=O)c3ccncc3)ccc2O1	.	0	-4	-14[16.7 µM]	-1	9
O=C(O)CNC(=O)c1ccccc1F	.	.	-6	.	.	.
COc1ccc(Nc2ccc3c(c2)=NC2(CCCCC2)[N+]=3[O-])cc1	5	.	8	0	.	75*
O=C(NCc1nnc(SCC(=O)N2CCc3ccccc32)o1)c1ccco1	-6	43*	.	13	-4	12
COC(=O)C1CCCCN1C(=O)c1cc(COc2cccc3cnccc23)on1 (stereo unspecified)	-1	-1	.	64*	22	28
Cc1ccc(S(=O)(=O)N2CCN(Cc3ccsc3)CC2)cc1	3	43*	1	12	2	9
CCCC(=O)Nc1ccc2c(c1)C(=O)N(C)C[C@@H](OC)[C@H](C)CN(Cc1cncnc1)[C@@H](C)CO2	7	.	11	-4[16.7 µM]	-1	3
SMILES	FN deposition inh	FGF22 binding	PGC1a acetyl inh	HIV Env fusion	EWS-Fli inh	PAX8 inh HTS
CC=Cc1ccc2n(c1=O)C[C@@H]1[C@@H](CO)[C@H](C(=O)NCc3ccccc3)N(CC)[C@H]21 (mixture of isomers)	.	.	2	.	0	.
c1ccc(Sc2ccccn2)cc1	-10	0	76*	1	-2	-7
C[C@H]1CN([C@@H](C)CO)C(=O)c2cc(-c3ccccc3)cnc2O[C@@H]1CN(C)C(=O)Cc1cccnc1	5	0	0	1[16.7 µM]	2	.
C[C@H]1CN([C@@H](C)CO)C(=O)CCCn2nncc2CO[C@H]1CN(C)S(=O)(=O)c1ccc(F)cc1	-5	0	-9	2[16.7 µM]	-2	-14
COc1ccc(CN(C)C[C@@H]2OCCCC[C@@H](C)Oc3ccc(NC(=O)Nc4ccc(F)cc4)cc3C(=O)N([C@H](C)CO)C[C@@H]2C)cc1	.	-1	5	-2[16.7 µM]	-9	1
C[C@@H]1CN([C@H](C)CO)C(=O)c2cc(NS(=O)(=O)c3ccc(F)cc3)ccc2O[C@@H](C)CCCCO[C@@H]1CN(C)CC1CCCCC1	.	0	-22	-8[16.7 µM]	-17	101*
CC(=O)Nc1cccc2c1O[C@H](CN(C)S(C)(=O)=O)[C@H](C)CN(C)C2=O	-10	.	.	.	.	.
Cc1noc(C)c1S(=O)(=O)N(C)C[C@H]1Oc2ccc(NC(=O)Nc3ccc4c(c3)OCO4)cc2CC(=O)N([C@H](C)CO)C[C@@H]1C	.	0	11	18[16.7 µM]	-28	23
CCc1c(C)sc2nc3c(C(=O)N4CCOCC4)cc(C(=O)c4ccccc4O)cn3c(=O)c12	0	43*	-6	8	10	8
CN(C)c1cc[n+](Cc2c(Cl)cccc2Cl)cc1	2	.	.	58*	.	43
CCc1nc2ccc(C(=O)N3CCN(C(=O)c4ccco4)CC3)cn2c1N(C)Cc1ccc(OC)cc1	3	0	3	72*	5	16
C[C@@H]1CCCCO[C@H](CN(C)CC2CC2)[C@H](C)CN([C@H](C)CO)C(=O)c2cc(NC(=O)c3ccncc3)ccc2O1	.	0	-11	-2[16.7 µM]	-5	6
COc1ccc2c3c(n(C)c2c1)[C@H](CO)N(C(=O)Nc1ccc(F)cc1)CC31CCN(S(=O)(=O)c2cccc(C)c2)CC1	3	.	-1	.	-6	89*
CCOCCOC(=O)C(C)Oc1ccc(Oc2nc(Cl)ccc2Cl)cc1 (stereo unspecified)	-11	43*	88*	-8	14	5
CO[C@H]1CN(C)C(=O)c2ccc(NS(=O)(=O)c3cn(C)cn3)cc2OC[C@H](C)N(Cc2cccc(F)c2)C[C@H]1C	2	0	-1	.	-3	.
CCO[C@@H]1OC(C(=O)NCc2nc3ccccc3[nH]2)=C[C@H](C(C)(C)C)[C@H]1CCCO	-12	0	-21	-141	53*	64*
C[C@@H]1CN([C@H](C)CO)C(=O)c2cc(C#Cc3ccccc3F)cnc2O[C@@H]1CN(C)S(C)(=O)=O	-11	0	8	24[16.7 µM]	8	17
